This is an account of results in ChEMBL document CHEMBL1143669, “Triterpene acids from Poria cocos and their anti-tumor-promoting effects” (2007).

Molecules are shown by their SMILES. Activity calls are given as the source filed them. The calls are words filed in the database; no cut-off is given here.

For assay [1], the system named is Human gammaherpesvirus 4. In words: Inhibition of TPA-induced Epstein-Barr virus early antigen activation in Raji cells at 100 mol ratio/32 pmol TPA relative to control; values are per cent of control.
The subject of the next assay is Raji. In words: Cell viability of Raji cells. It counts as functional, Homo sapiens. In outline: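 Raji cells were exposed to test compound at 32 nmol, a 1000:1 mol ratio to TPA, and cell viability (%) was scored in the EBV-EA activation system.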
For assay [2], the system named is Human gammaherpesvirus 4. Nature of the assay: Effect on TPA-induced Epstein-Barr virus early antigen activation in Raji cells at 500 mol ratio/32 pmol TPA relative to control.
Assay [3] deals with Human gammaherpesvirus 4. Nature of the assay: Inhibition of TPA-induced Epstein-Barr virus early antigen activation in Raji cells at 10 mol ratio/32 pmol TPA relative to control; values are per cent of control.
Assay [4] concerns Human gammaherpesvirus 4. Nature of the assay: Effect on TPA-induced Epstein-Barr virus early antigen activation in Raji cells at 1000 mol ratio/32 pmol TPA relative to control.
A further assay concerns Mus musculus. In words: Inhibition of DMBA initiated TPA-induced skin tumor promotion in mouse at 85 nmol after 20 weeks by in vivo two-stage carcinogenesis test. It counts as functional, organism-based.

Turning to `C=C(CCC(C(=O)O)[C@H]1CC[C@@]2(C)C3=CC[C@H]4C(C)(C)C(=O)CC[C@]4(C)C3=CC[C@]12C)C(C)C` (some centres not stated) [DEHYDROEBURICONIC ACID], the “EBV-EA activation (% of control)” value in the assay on Human gammaherpesvirus 4 [1] is on record as 79.5%; in the assay on Human gammaherpesvirus 4 [3], 100%. In addition, the Activity stood at 70% with Raji, 43.9% in the assay on Human gammaherpesvirus 4 [2] and 9.5% with Human gammaherpesvirus 4 [4].
As for `C=C(CCC(C(=O)O)[C@H]1[C@H](O)C[C@@]2(C)[C@]34C=C[C@@]5(OO3)C(C)(C)[C@@H](O)CC[C@]5(C)C4=CC[C@]12C)C(C)C` (some centres not stated), the “EBV-EA activation (% of control)” value is reported as 57.8% in the assay on Human gammaherpesvirus 4 [1] and 83.6% with Human gammaherpesvirus 4 [3]. The Activity in the assay on Raji is 60%; in the assay on Human gammaherpesvirus 4 [2], 17.4%; in the assay with Human gammaherpesvirus 4 [4] it was 0%.
On to `C=C(CC[C@@H](C(=O)O)[C@H]1CC[C@@]2(C)C3=CC[C@H]4C(C)(C)[C@@H](O)CC[C@]4(C)C3=CC[C@]12C)C(C)C` [DEHYDROEBURICOIC ACID], for which the figures for the “EBV-EA activation (% of control)” value with Human gammaherpesvirus 4 [1] and with Human gammaherpesvirus 4 [3] were 74.9% and 100%, respectively. Besides, the Activity is 70% in the assay with Raji, 45.1% with Human gammaherpesvirus 4 [2] and 8.7% in the assay with Human gammaherpesvirus 4 [4].
Take `CC1=C(/C=C/C(C)=C/C=C/C(C)=C/C=C/C=C(C)/C=C/C=C(C)/C=C/C2=C(C)CCCC2(C)C)C(C)(C)CCC1` [BETA CAROTENE]: the “EBV-EA activation (% of control)” value with Human gammaherpesvirus 4 [1] stood at 82.1%; with Human gammaherpesvirus 4 [3], 100%. In addition, the Activity with Raji was determined as 70%; in the assay with Human gammaherpesvirus 4 [2] it was 34.2%; with Human gammaherpesvirus 4 [4] it was 8.6%.
Consider `C=C(CC[C@@H](C(=O)O)[C@H]1[C@H](O)C[C@@]2(C)C3=C(CC[C@]12C)[C@@]1(C)CC[C@H](OC(C)=O)C(C)(C)[C@@H]1CC3)C(C)C` [PACHYMIC ACID], for which the entries for the “EBV-EA activation (% of control)” value in the assay with Human gammaherpesvirus 4 [1] and in the assay on Human gammaherpesvirus 4 [3] were 71.6% and 96.5%, respectively. For the same compound, the Activity in the assay with Raji came out at 70%; in the assay with Human gammaherpesvirus 4 [2] it was 24.7%; in the assay with Human gammaherpesvirus 4 [4] it was 0%.
For `C=C(CCC(C(=O)O)[C@H]1[C@H](O)C[C@@]2(C)C3=CC[C@H]4C(C)(C)[C@@H](OC(C)=O)CC[C@]4(C)C3=CC[C@]12C)C(C)C` (some centres not stated) [DEHYDROPACHYMIC ACID] the same measures were 72.4%, 95.1%, 70%, 28.1% and 0%.
On to `C=C(CC[C@@H](C(=O)O)[C@H]1CC[C@@]2(C)C3=CC[C@@H](C(=C)C)[C@](C)(CCC(=O)O)C3=CC[C@]12C)C(C)C` [PORICOIC ACID C], for which the “EBV-EA activation (% of control)” value is recorded as 67.2% in the assay on Human gammaherpesvirus 4 [1] and 91.7% with Human gammaherpesvirus 4 [3]. Besides, the Activity in the assay on Raji worked out at 70%; in the assay with Human gammaherpesvirus 4 [2] it was 21.1%; in the assay on Human gammaherpesvirus 4 [4], 0%. Further, the outcome in the assay on Mus musculus was Active.
Take `CC(C)=CCCC(C(=O)O)[C@H]1CC[C@@]2(C)C3=CC[C@H]4C(C)(C)C(=O)CC[C@]4(C)C3=CC[C@]12C` (some centres not stated) [DEHYDROTRAMETENONIC ACID]: the “EBV-EA activation (% of control)” value amounted to 71% in the assay on Human gammaherpesvirus 4 [1] and 94.2% in the assay with Human gammaherpesvirus 4 [3]. Also, the Activity in the assay on Raji was found to be 70%; in the assay on Human gammaherpesvirus 4 [2] it was 30.1%; in the assay with Human gammaherpesvirus 4 [4] it was 0%.
On to `C=C(C)[C@@H]1CC=C2C(=CC[C@]3(C)[C@@H](C(CCC=C(C)C)C(=O)O)CC[C@@]23C)[C@@]1(C)CCC(=O)O` (some centres not stated) [16-DEOXYPORICOIC ACID B], for which the “EBV-EA activation (% of control)” value in the assay with Human gammaherpesvirus 4 [1] worked out at 65%; in the assay on Human gammaherpesvirus 4 [3], 90%. Also, the figures for the Activity in the assay on Raji, in the assay on Human gammaherpesvirus 4 [2] and in the assay on Human gammaherpesvirus 4 [4] were 70%, 19.3% and 0%, respectively. Moreover, the outcome with Mus musculus was Active.
As to `C=C(CCC(C(=O)O)[C@H]1[C@H](O)C[C@@]2(C)C3=CC[C@H]4C(C)(C)C(=O)CC[C@]4(C)C3=CC[C@]12C)C(C)(C)O` (some centres not stated), the entries for the “EBV-EA activation (% of control)” value with Human gammaherpesvirus 4 [1] and in the assay with Human gammaherpesvirus 4 [3] were 65.3% and 91.7%, respectively. Moreover, the Activity amounted to 70% in the assay on Raji, 39.5% in the assay on Human gammaherpesvirus 4 [2] and 0% in the assay with Human gammaherpesvirus 4 [4].
For `CC(C)=CCCC(C(=O)O)[C@H]1CC[C@@]2(C)C3=CC[C@H]4C(C)(C)[C@@H](O)CC[C@]4(C)C3=CC[C@]12C` (some centres not stated) the same measures were 79.1%, 100%, 70%, 45.3% and 9.2%.
On the same counts, the results for `C=C(CC[C@@H](C(=O)O)[C@H]1CC[C@@]2(C)C3=C(CC[C@]12C)[C@@]1(C)CC[C@H](O)C(C)(C)[C@@H]1CC3)C(C)C` [EBURICOIC ACID] are 75.3%, 100%, 70%, 45.8% and 9.1%.
For `C=C(CCC(C(=O)O)[C@H]1[C@H](O)[C@H](O)[C@@]2(C)C3=CC[C@H]4C(C)(C)[C@@H](O)CC[C@]4(C)C3=CC[C@]12C)C(C)C` (some centres not stated) the same measures were 70%, 91%, 70%, 22.5% and 0%.
As for `C=C(C)[C@@H]1CC=C2C(=CC[C@]3(C)[C@@H](C(CCC(=C)C(C)(C)O)C(=O)O)[C@H](O)C[C@@]23C)[C@@]1(C)CCC(=O)O` (some centres not stated) [PORICOIC ACID D], the results for the “EBV-EA activation (% of control)” value in the assay on Human gammaherpesvirus 4 [1] and in the assay with Human gammaherpesvirus 4 [3] were 56.1% and 81.5%, respectively. The Activity with Raji is reported as 70%; in the assay on Human gammaherpesvirus 4 [2] it was 15.3%; with Human gammaherpesvirus 4 [4], 0%.
With `C=C(CC[C@@H](C(=O)O)[C@H]1[C@H](O)C[C@@]2(C)C3=CC[C@@H](C(=C)C)[C@](C)(CCC(=O)OC)C3=CC[C@]12C)C(C)C` [PORICOIC ACID AM], the “EBV-EA activation (% of control)” value in the assay on Human gammaherpesvirus 4 [1] is recorded as 57.8%; with Human gammaherpesvirus 4 [3], 81.8%. The Activity in the assay on Raji was determined as 70%; with Human gammaherpesvirus 4 [2] it was 9.6%; in the assay with Human gammaherpesvirus 4 [4], 0%.
For the compound `C=C(CCC(C(=O)O)[C@H]1CC[C@@]2(C)C3=CC[C@@H](C(=C)C)[C@](C)(CCC(=O)OC)C3=CC[C@]12C)C(C)C` (some centres not stated) [PORICOIC ACID CM], the “EBV-EA activation (% of control)” value with Human gammaherpesvirus 4 [1] came to 63.4%; in the assay with Human gammaherpesvirus 4 [3] it was 87.6%. In addition, the Activity with Raji was 70%; with Human gammaherpesvirus 4 [2], 37.2%; with Human gammaherpesvirus 4 [4], 0%.
Consider `C=C(C)[C@@H]1CC=C2C(=CC[C@]3(C)[C@@H]([C@@H](CCC(=C)C(C)(C)O)C(=O)O)[C@H](O)C[C@@]23C)[C@@]1(C)CCC(=O)OC` [PORICOIC ACID DM], for which the entries for the “EBV-EA activation (% of control)” value with Human gammaherpesvirus 4 [1] and in the assay on Human gammaherpesvirus 4 [3] were 59% and 86.3%, respectively. Moreover, the values for the Activity with Raji, in the assay with Human gammaherpesvirus 4 [2] and in the assay with Human gammaherpesvirus 4 [4] were 70%, 18.1% and 0%, respectively.
On to `C=C(C)[C@@H]1CCC2=C(CC[C@]3(C)[C@@H](C(CCC(=C)C(C)(C)O)C(=O)O)[C@H](O)C[C@@]23C)[C@@]1(C)CCC(=O)O` (some centres not stated) [25-HYDROXYPORICOIC ACID H], for which the “EBV-EA activation (% of control)” value with Human gammaherpesvirus 4 [1] turned out to be 57.5%; in the assay on Human gammaherpesvirus 4 [3], 82.8%. For the same compound, the Activity in the assay with Raji came to 70%; with Human gammaherpesvirus 4 [2], 16.7%; with Human gammaherpesvirus 4 [4] it was 0%.
